pIC50: −log10 of the molar value. Blank lines part the entries; values can stand above or below the compound they belong to. Activity calls are given as the source filed them. The rule behind the calls is not given here.
How the values were obtained:
CHL-1 [1] = experiment: Antiproliferative activity against human CHL-1 cells harboring wild type BRAF after 72 hrs by MTT assay; format: functional, cell-based; details: CHL-1, 72 h
Summary of the method: (§1)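 MTT viability in melanoma lines grown in DMEM with 10% FBS and pen/strep at 37 °C, 5% CO2. 3000 cells/well, settled overnight, then exposed to compound (0 to 50 µM) in triplicate for 24, 48 or 72 h. MTT (5.0 mg/mL solution) added 3 h before termination. IC50 from non-linear regression (variable slope), mean ± SD.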

[2] = Antiproliferative activity against human A375M cells harboring BRAF V600E mutant after 24 hrs by MTT assay; format: functional, cell-based; summary of the method: as §1
[3] = Antiproliferative activity against human A375M cells harboring BRAF V600E mutant after 48 hrs by MTT assay; format: functional, cell-based; summary of the method: as §1
CHL-1 [4] = experiment: Antiproliferative activity against human CHL-1 cells harboring wild type BRAF after 24 hrs by MTT assay; format: functional, cell-based; details: CHL-1, 24 h; summary of the method: as §1
CHL-1 [5] = experiment: Antiproliferative activity against human CHL-1 cells harboring wild type BRAF after 48 hrs by MTT assay; format: functional, cell-based; details: CHL-1, 48 h; summary of the method: as §1
UACC-903 [6] = experiment: Antiproliferative activity against human UACC-903 cells harboring BRAF V600E mutant after 48 hrs by MTT assay; format: functional, cell-based; details: UACC-903, 48 h; summary of the method: as §1
UACC-903 [7] = experiment: Antiproliferative activity against human UACC-903 cells harboring BRAF V600E mutant after 72 hrs by MTT assay; format: functional, cell-based; details: UACC-903, 72 h; summary of the method: as §1
[8] = Antiproliferative activity against human 1205 Lu cells harboring BRAF V600E mutant after 24 hrs by MTT assay; format: functional, cell-based; summary of the method: as §1
[9] = Antiproliferative activity against human A375M cells harboring BRAF V600E mutant after 72 hrs by MTT assay; format: functional, cell-based; summary of the method: as §1
[10] = Antiproliferative activity against human 1205 Lu cells harboring BRAF V600E mutant after 48 hrs by MTT assay; format: functional, cell-based; summary of the method: as §1
UACC-903 [11] = experiment: Antiproliferative activity against human UACC-903 cells harboring BRAF V600E mutant after 24 hrs by MTT assay; format: functional, cell-based; details: UACC-903, 24 h; summary of the method: as §1
[12] = Antiproliferative activity against human 1205 Lu cells harboring BRAF V600E mutant after 72 hrs by MTT assay; format: functional, cell-based; summary of the method: as §1
NHDF [13] = experiment: Cytotoxicity against human NHDF cells assessed as reduction in cell viability at 5 uM after 48 hrs by MTT assay; format: cell-based
Summary of the method: (§2)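 nHDF normal fibroblasts grown in serum-free fibroblast basal medium with growth kit and pen/strep/amphotericin B. Treated 48 h at set concentrations, with viability read by MTT assay.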

[14] = target: DNA topoisomerase 2-alpha (Homo sapiens) (UniProt P11388); experiment: Inhibition of human DNA topoisomerase 2alpha assessed as decrease in relaxation of supercoiled pBR322 DNA at 0.5 to 5 uM after 1 hr by ethidium bromide staining-based agarose gel electrophoresis
Summary of the method: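 Kit-based relaxation assay: supercoiled plasmid DNA with 4 units of human Topo-IIα in assay buffer plus test agent or DMSO at 37 °C (1 h in legend, 30 min in methods). Stopped with 10% SDS, then proteinase K 15 min at 37 °C. Run on 1% agarose 1-2 h, ethidium bromide 2 h, destain 15 min in TAE, UV imaging.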

NHDF [15] = experiment: Cytotoxicity against human NHDF cells assessed as reduction in cell viability at 2.5 uM after 48 hrs by MTT assay; format: cell-based; summary of the method: as §2

DNA topoisomerase 2-alpha (Homo sapiens), sequence (P11388 whole entry): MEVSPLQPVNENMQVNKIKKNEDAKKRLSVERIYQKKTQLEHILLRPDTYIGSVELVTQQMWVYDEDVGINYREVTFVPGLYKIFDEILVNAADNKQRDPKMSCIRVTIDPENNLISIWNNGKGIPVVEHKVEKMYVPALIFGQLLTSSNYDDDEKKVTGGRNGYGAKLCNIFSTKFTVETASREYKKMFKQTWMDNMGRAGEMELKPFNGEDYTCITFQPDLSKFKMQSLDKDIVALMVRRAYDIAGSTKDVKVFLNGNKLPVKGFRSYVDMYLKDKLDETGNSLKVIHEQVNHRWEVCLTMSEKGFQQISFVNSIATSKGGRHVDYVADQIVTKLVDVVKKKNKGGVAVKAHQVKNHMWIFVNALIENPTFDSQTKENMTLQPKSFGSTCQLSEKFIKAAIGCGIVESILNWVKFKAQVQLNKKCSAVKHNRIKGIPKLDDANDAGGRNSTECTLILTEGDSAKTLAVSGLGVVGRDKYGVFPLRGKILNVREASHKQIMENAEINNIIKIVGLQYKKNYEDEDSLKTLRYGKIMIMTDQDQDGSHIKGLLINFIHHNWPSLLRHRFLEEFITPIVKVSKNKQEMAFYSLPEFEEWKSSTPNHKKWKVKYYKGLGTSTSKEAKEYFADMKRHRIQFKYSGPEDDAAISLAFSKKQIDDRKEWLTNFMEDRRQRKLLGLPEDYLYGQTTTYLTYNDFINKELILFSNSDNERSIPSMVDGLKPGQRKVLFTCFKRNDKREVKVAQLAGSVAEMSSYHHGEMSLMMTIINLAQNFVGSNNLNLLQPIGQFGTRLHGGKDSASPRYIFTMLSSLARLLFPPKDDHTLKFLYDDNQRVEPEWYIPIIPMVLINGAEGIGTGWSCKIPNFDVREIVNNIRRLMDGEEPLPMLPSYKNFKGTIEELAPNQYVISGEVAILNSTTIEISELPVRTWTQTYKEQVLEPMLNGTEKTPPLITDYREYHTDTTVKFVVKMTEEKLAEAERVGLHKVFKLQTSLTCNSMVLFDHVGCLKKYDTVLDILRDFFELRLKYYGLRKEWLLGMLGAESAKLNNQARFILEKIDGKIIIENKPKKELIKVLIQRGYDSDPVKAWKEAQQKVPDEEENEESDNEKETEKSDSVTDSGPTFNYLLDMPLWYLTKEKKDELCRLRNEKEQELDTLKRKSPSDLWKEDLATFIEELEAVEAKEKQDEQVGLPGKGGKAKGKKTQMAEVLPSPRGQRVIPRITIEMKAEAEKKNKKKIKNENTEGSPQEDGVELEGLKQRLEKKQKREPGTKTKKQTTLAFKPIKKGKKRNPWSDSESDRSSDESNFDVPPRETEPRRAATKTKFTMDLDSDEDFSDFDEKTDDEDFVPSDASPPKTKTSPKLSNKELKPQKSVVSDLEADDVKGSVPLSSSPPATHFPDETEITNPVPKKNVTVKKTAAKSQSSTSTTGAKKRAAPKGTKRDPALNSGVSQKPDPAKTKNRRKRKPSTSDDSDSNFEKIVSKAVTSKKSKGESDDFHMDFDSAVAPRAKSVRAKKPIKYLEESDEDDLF

SMILES: N=C(N)[Se]CCN1C(=O)c2cccc3cc([N+](=O)[O-])cc(c23)C1=O
- pIC50 (CHL-1 [1]): 4.87
- pIC50 [2]: < 4.30
- pIC50 [3]: < 4.30
- pIC50 (CHL-1 [4]): < 4.30
- pIC50 (CHL-1 [5]): 5.07
- pIC50 (UACC-903 [6]): 4.74
- pIC50 (UACC-903 [7]): 4.85
- pIC50 [8]: < 4.30
- pIC50 [9]: 4.59
- pIC50 [10]: < 4.30
- pIC50 (UACC-903 [11]): < 4.30
- pIC50 [12]: 4.40

SMILES: O=C1c2cccc3cccc(c23)C(=O)N1CCCCN=C=[Se]
- pIC50 (CHL-1 [1]): 5.05
- pIC50 [2]: 4.71
- pIC50 [3]: 4.68
- pIC50 (CHL-1 [4]): 5.01
- pIC50 (CHL-1 [5]): 5.10
- pIC50 (UACC-903 [6]): 5.04
- pIC50 (UACC-903 [7]): 4.92
- pIC50 [8]: 4.88
- pIC50 [9]: 4.55
- pIC50 [10]: 4.80
- pIC50 (UACC-903 [11]): 4.88
- pIC50 [12]: 4.81

SMILES: CN(C)CCN1C(=O)c2cccc3cc([N+](=O)[O-])cc(c23)C1=O [MITONAFIDE]
- pIC50 (CHL-1 [1]): 6.30
- pIC50 [2]: 5.42
- pIC50 [3]: 5.82
- pIC50 (CHL-1 [4]): 5.55
- pIC50 (CHL-1 [5]): 6.05
- pIC50 (UACC-903 [6]): 6.10
- Activity (NHDF [13]): < 20%
- pIC50 (UACC-903 [7]): 6.30
- pIC50 [8]: 4.95
- inhibition [14]: Active
- pIC50 [9]: 5.89
- Activity (NHDF [15]): < 20%
- pIC50 [10]: 6.05
- pIC50 (UACC-903 [11]): 4.94
- pIC50 [12]: 6.22

- inhibition [14]: Active
SMILES: COc1cc([C@@H]2c3cc4c(cc3[C@@H](O[C@@H]3O[C@@H]5CO[C@@H](C)O[C@H]5[C@H](O)[C@H]3O)[C@H]3COC(=O)[C@H]23)OCO4)cc(OC)c1O

Reference: ChEMBL document CHEMBL4033667, “Design, synthesis, and identification of a novel napthalamide-isoselenocyanate compound NISC-6 as a dual Topoisomerase-IIα and Akt pathway inhibitor, and evaluation of its anti-melanoma activity” (Eur J Med Chem, 2017)
